Values belong to the compound of their own block, whether it stands above or below them.
Tests used:
[1] = test system: Kidney; experiment: Drug uptake in iv dosed Sprague-Dawley rat kidney upto 30 mins by PET scanning; format: ADME, organism-based; settings: in vivo, 0.5 h
Method in brief: (§1)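 Comparator radioligand 15–20 MBq/200 μL (0.15–0.18 nmol) injected iv into isoflurane-anesthetized male Sprague-Dawley rats. ROI time–activity curves for lung, heart, kidney, liver and cardiac blood pool. Uptake as decay-corrected SUV normalized to injected activity and body weight. n = 4, mean ± SD.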

[2] = test system: Liver; experiment: Drug uptake in iv dosed Sprague-Dawley rat liver upto 30 mins by PET scanning; format: ADME, organism-based; settings: in vivo, 0.5 h; method in brief: as §1
[3] = test system: Lung; experiment: Drug uptake in iv dosed Sprague-Dawley rat lung after 1 min by PET scanning; format: ADME, organism-based; settings: in vivo; method in brief: as §1
[4] = test system: Heart; experiment: Drug uptake in iv dosed Sprague-Dawley rat heart upto 30 mins by PET scanning; format: ADME, organism-based; settings: in vivo, 0.5 h; method in brief: as §1
[5] = test system: Kidney; experiment: Drug uptake in iv dosed Sprague-Dawley rat kidney after 10 mins by PET scanning; format: ADME, organism-based; settings: in vivo; method in brief: as §1
[6] = test system: Blood; experiment: Drug uptake in iv dosed Sprague-Dawley rat cardiac blood pool up to 30 mins by PET scanning; format: ADME, organism-based; settings: in vivo, 0.5 h; method in brief: as §1
[7] = test system: Heart; experiment: Drug uptake in iv dosed Sprague-Dawley rat heart after 10 mins by PET scanning; format: ADME, organism-based; settings: in vivo; method in brief: as §1
[8] = test system: Lung; experiment: Drug uptake in iv dosed Sprague-Dawley rat lung after 27.5 mins by PET scanning; format: ADME, organism-based; settings: in vivo; method in brief: as §1
[9] = Lipophilicity, log D of the compound in octanol-phosphate buffer at pH 7.4 by shake flask method; format: physicochemical
Method in brief: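 Radioligand (~200000 cpm) shaken with n-octanol (3.0 g) and 0.1 M sodium phosphate buffer pH 7.4 (3.0 g). Vortexed 3 min at room temperature, centrifuged 3500 rpm for 5 min. Phases weighed and counted; organic layer repartitioned until consistent. LogD = log of the cpm/g octanol to cpm/g buffer ratio. Triplicate.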

[10] = biological target: Translocator protein (Rattus norvegicus, UniProt P16257); experiment: Displacement of [11C]-PK-11195 from TPSO in Sprague-Dawley rat brain homogenate after 30 mins by gamma counting; format: tissue-based
[11] = test system: Lung; experiment: Drug uptake in Sprague-Dawley rat lung at 0.18 nmol, iv up to 30 mins by PET scanning; format: ADME, organism-based; settings: in vivo, 0.5 h
Method in brief: (§2)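 Male Sprague-Dawley rats (6–8 weeks old), isoflurane-anesthetized, prone. ROIs on lung, heart, kidney, liver, small intestine and cardiac blood pool. Uptake decay-corrected to injection time and expressed as SUV (body-weight normalized). n = 4, mean ± SD.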

[12] = test system: Heart; experiment: Drug uptake in Sprague-Dawley rat heart at 0.18 nmol, iv up to 30 mins by PET scanning; format: ADME, organism-based; settings: in vivo, 0.5 h
Method in brief: (§3)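 Isoflurane-anesthetized male Sprague-Dawley rats lay prone and received an iv bolus of [11C]radioligand in 200 μL. 3D list-mode emission scans ran 30 min from injection. Regions of interest were drawn on the organs and cardiac blood pool. Uptake was decay-corrected to injection time and expressed as SUV (normalized to injected radioactivity and body weight). Values are mean of n = 4.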

[13] = test system: Kidney; experiment: Drug uptake in Sprague-Dawley rat kidney at 0.18 nmol, iv after 2 mins by PET scanning; format: ADME, organism-based; settings: in vivo; method in brief: as §2
[14] = test system: Blood; experiment: Drug uptake in Sprague-Dawley rat cardiac blood pool at 0.18 nmol, iv up to 30 mins by PET scanning; format: ADME, organism-based; settings: in vivo, 0.5 h; method in brief: as §3
[15] = test system: Lung; experiment: Drug uptake in Sprague-Dawley rat lung at 0.18 nmol, iv after 2 mins by PET scanning; format: ADME, organism-based; settings: in vivo; method in brief: as §2
[16] = test system: Blood; experiment: Drug uptake in Sprague-Dawley rat cardiac blood pool at 0.18 nmol, iv after 2 mins by PET scanning; format: ADME, organism-based; settings: in vivo; method in brief: as §3
[17] = test system: Intestine; experiment: Drug uptake in Sprague-Dawley rat small intestine at 0.18 nmol, iv up to 30 mins by PET scanning; format: ADME, organism-based; settings: in vivo, 0.5 h; method in brief: as §2
[18] = test system: Kidney; experiment: Drug uptake in Sprague-Dawley rat kidney at 0.18 nmol, iv pretreated with unlabeled (R)-PK11195 by PET scanning; format: ADME, organism-based; settings: in vivo; method in brief: as §2
[19] = test system: Liver; experiment: Drug uptake in Sprague-Dawley rat liver at 0.18 nmol, iv after 27.5 mins by PET scanning; format: ADME, organism-based; settings: in vivo; method in brief: as §2
[20] = test system: Lung; experiment: Drug uptake in Sprague-Dawley rat lung at 0.18 nmol, iv pretreated with unlabeled (R)-PK11195 by PET scanning; format: ADME, organism-based; settings: in vivo; method in brief: as §2
[21] = test system: Lung; experiment: Drug uptake in Sprague-Dawley rat lung at 0.18 nmol, iv pretreated with unlabeled AC-5216 by PET scanning; format: ADME, organism-based; settings: in vivo; method in brief: as §2
[22] = test system: Heart; experiment: Drug uptake in Sprague-Dawley rat heart at 0.18 nmol, iv after 27.5 mins by PET scanning; format: ADME, organism-based; settings: in vivo; method in brief: as §3
[23] = test system: Lung; experiment: Drug uptake in Sprague-Dawley rat lung at 0.18 nmol, iv after 27.5 mins by PET scanning; format: ADME, organism-based; settings: in vivo; method in brief: as §2
[24] = test system: Liver; experiment: Drug uptake in Sprague-Dawley rat liver at 0.18 nmol, iv pretreated unlabeled AC-5216 measured after 27.5 mins by PET scanning relative to control; format: ADME, organism-based; settings: in vivo
Method in brief: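 Male Sprague-Dawley rats, 6-8 weeks, isoflurane-anesthetized. A blocking TSPO ligand (1.0 mg/kg, in 300 μL saline with 10% ethanol and 5% polysorbate 80) was injected 1 min before iv radioligand (16-18 MBq/200 μL). Liver ROI as decay-corrected SUV (injected activity, body weight), 27.5-min value versus controls; n = 4.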

[25] = test system: Liver; experiment: Drug uptake in Sprague-Dawley rat liver at 0.18 nmol, iv pretreated with unlabeled (R)-PK11195 measured after 27.5 mins by PET scanning relative to control; format: ADME, organism-based; settings: in vivo
Method in brief: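 Male Sprague-Dawley rats, 6-8 weeks old, under isoflurane, prone. An unlabeled TSPO blocking ligand (3.0 mg/kg) was injected 1 min before the iv radioligand (16-18 MBq/200 μL). A liver ROI was decay-corrected and expressed as SUV normalized to injected activity and body weight. The 27.5-min value was compared with unblocked controls; n = 4.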

[26] = test system: Heart; experiment: Drug uptake in Sprague-Dawley rat heart at 0.18 nmol, iv after 2 mins by PET scanning; format: ADME, organism-based; settings: in vivo; method in brief: as §3
[27] = test system: Heart; experiment: Drug uptake in Sprague-Dawley rat heart at 0.18 nmol, iv pretreated with unlabeled (R)-PK11195 by PET scanning; format: ADME, organism-based; settings: in vivo
Method in brief: (§4)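 Isoflurane-anesthetized Sprague-Dawley rats underwent 30-min PET after iv [11C]radioligand, with unlabeled blocker given iv 1 min before tracer. Blockers were (R)-PK11195 at 3.0 mg/kg or AC-5216 at 1.0 mg/kg in 300 μL saline with 10% ethanol and 5% polysorbate 80. Regional uptake was decay-corrected SUV (n = 4).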

[28] = test system: Liver; experiment: Drug uptake in Sprague-Dawley rat liver at 0.18 nmol, iv after 2 mins by PET scanning; format: ADME, organism-based; settings: in vivo; method in brief: as §2
[29] = test system: Liver; experiment: Drug uptake in Sprague-Dawley rat liver at 0.18 nmol, iv up to 30 mins by PET scanning; format: ADME, organism-based; settings: in vivo, 0.5 h; method in brief: as §2
[30] = test system: Kidney; experiment: Drug uptake in Sprague-Dawley rat kidney at 0.18 nmol, iv up to 30 mins by PET scanning; format: ADME, organism-based; settings: in vivo, 0.5 h; method in brief: as §2
[31] = test system: Blood; experiment: Drug uptake in Sprague-Dawley rat cardiac blood pool at 0.18 nmol, iv after 27.5 mins by PET scanning; format: ADME, organism-based; settings: in vivo; method in brief: as §3
[32] = test system: Kidney; experiment: Drug uptake in Sprague-Dawley rat kidney at 0.18 nmol, iv pretreated with unlabeled AC-5216 by PET scanning; format: ADME, organism-based; settings: in vivo; method in brief: as §2
[33] = test system: Heart; experiment: Drug uptake in Sprague-Dawley rat heart at 0.18 nmol, iv pretreated with unlabeled AC-5216 by PET scanning; format: ADME, organism-based; settings: in vivo; method in brief: as §4
[34] = test system: Kidney; experiment: Drug uptake in Sprague-Dawley rat kidney at 0.18 nmol, iv after 27.5 mins by PET scanning; format: ADME, organism-based; settings: in vivo; method in brief: as §2

Sequence of Translocator protein (P16257 whole entry, looked up): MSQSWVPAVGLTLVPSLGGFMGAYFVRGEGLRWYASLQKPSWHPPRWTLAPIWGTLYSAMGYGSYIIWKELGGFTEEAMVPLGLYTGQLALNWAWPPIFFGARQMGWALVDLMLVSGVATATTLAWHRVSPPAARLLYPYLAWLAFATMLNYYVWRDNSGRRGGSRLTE

Drug uptake [1]: Active
Drug uptake [2]: Active
SUV [3]: 7.6
Drug uptake [4]: Active
SUV [5]: 2.8
Drug uptake [6]: Active
SUV [7]: 4.2
SUV [8]: 2.3
Structure (SMILES): CCN(Cc1ccccc1)C(=O)Cn1c(=O)n([11CH3])c2cnc(-c3ccccc3)nc21

Drug uptake [1]: Active
Drug uptake [2]: Active
Drug uptake [3]: Active
Drug uptake [4]: Active
Drug uptake [5]: Active
Drug uptake [6]: Active
Drug uptake [7]: Active
Drug uptake [8]: Active
Structure (SMILES): CC[C@@H](C)N([11CH3])C(=O)c1cc2ccccc2c(-c2ccccc2Cl)n1

logD [9]: 1.81
Ki [10]: 40 nM
Structure (SMILES): CN(Cc1cccnc1)C(=O)Cn1c(=O)n(C)c2cnc(-c3ccccc3)nc21

Drug uptake [11]: Active
Drug uptake [12]: Active
SUV [13]: 3.3
Drug uptake [14]: Active
SUV [15]: 3.4
SUV [16]: 3
Drug uptake [17]: Active
Drug uptake [18]: Not Active
SUV [19]: 0.5
Drug uptake [20]: Not Active
Drug uptake [21]: Not Active
SUV [22]: 0.9
SUV [23]: 0.5
fold change (FC) [24]: 1.5
fold change (FC) [25]: 1.5
SUV [26]: 4.6
Drug uptake [27]: Not Active
SUV [28]: 1.6
Drug uptake [29]: Active
Drug uptake [30]: Active
SUV [31]: 0.4
Drug uptake [32]: Not Active
Drug uptake [33]: Not Active
SUV [34]: 1
Structure (SMILES): CCN(Cc1cccnc1)C(=O)Cn1c(=O)n([11CH3])c2cnc(-c3ccccc3)nc21

— ChEMBL document CHEMBL2203116, “Synthesis and evaluation of novel carbon-11 labeled oxopurine analogues for positron emission tomography imaging of translocator protein (18 kDa) in peripheral organs” (J Med Chem, 2011)
